In ChEMBL document CHEMBL1833819, “Dihydroquinazolines as a novel class of Trypanosoma brucei trypanothione reductase inhibitors: discovery, synthesis, and characterization of their binding mode by protein crystallography” (J Med Chem, 2011):

Key:
[1] = system: Trypanosoma brucei brucei; assay: Antitrypanosomal activity against blood stream form Trypanosoma brucei brucei by resazurin fluorescence-based viability assay; format: functional, organism-based
Outline: (§1)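 Bloodstream-form T. b. brucei parasites and MRC5 cells were assayed in resazurin fluorescence-based viability tests. […] Pentamidine served as the positive control in all T. brucei plates.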

[2] = target: T1, Trypanothione reductase (Trypanosoma brucei brucei, UniProt P39051); assay: Inhibition of recombinant trypanothione reductase from Trypanosoma brucei brucei S427 by DTNB-coupled spectrophotometric assay
T1 sequence (P39051 whole entry): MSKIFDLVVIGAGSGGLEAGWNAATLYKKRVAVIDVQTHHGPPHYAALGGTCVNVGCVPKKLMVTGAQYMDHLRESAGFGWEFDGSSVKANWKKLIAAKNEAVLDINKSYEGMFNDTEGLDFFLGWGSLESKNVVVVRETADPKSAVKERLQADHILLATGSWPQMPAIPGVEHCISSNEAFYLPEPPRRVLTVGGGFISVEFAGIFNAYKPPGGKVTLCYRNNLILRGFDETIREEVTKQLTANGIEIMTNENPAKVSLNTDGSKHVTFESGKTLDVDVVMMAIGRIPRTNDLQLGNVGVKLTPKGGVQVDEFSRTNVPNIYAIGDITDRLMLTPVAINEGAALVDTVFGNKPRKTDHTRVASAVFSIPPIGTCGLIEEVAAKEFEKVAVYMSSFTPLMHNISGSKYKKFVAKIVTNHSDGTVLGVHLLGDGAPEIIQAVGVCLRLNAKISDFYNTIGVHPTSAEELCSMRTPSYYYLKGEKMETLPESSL
Outline: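 Recombinant T. brucei brucei S427 TryR tested in a nonenzymatically coupled spectrophotometric assay, where DTNB reduction to TNB is followed as A412 increase. IC50 is the mean of independent duplicates (at least two replicates).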

[3] = target: T2, Glutathione reductase, mitochondrial (Homo sapiens, UniProt P00390); assay: Inhibition of human glutathione reductase
T2 sequence (P00390 whole entry): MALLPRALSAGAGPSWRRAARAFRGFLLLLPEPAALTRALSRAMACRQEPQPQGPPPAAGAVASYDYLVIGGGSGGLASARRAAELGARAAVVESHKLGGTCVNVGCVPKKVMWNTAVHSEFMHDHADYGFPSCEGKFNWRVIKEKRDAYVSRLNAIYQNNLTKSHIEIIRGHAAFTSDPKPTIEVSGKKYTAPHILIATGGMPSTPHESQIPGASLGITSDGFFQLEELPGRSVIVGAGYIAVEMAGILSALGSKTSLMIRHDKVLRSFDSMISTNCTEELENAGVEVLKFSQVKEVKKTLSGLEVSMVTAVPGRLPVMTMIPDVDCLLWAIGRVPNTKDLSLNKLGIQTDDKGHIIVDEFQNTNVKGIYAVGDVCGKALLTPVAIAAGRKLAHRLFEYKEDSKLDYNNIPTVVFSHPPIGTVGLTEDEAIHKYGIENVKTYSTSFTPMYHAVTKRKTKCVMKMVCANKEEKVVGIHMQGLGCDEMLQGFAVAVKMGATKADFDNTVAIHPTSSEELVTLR

[4] = target: Trypanothione reductase (Trypanosoma cruzi, UniProt P28593); assay: Inhibition of trypanothione reductase from Trypanosoma cruzi by DTNB-coupled spectrophotometric assay
Trypanothione reductase (Trypanosoma cruzi, UniProt P28593), sequence (P28593 whole entry): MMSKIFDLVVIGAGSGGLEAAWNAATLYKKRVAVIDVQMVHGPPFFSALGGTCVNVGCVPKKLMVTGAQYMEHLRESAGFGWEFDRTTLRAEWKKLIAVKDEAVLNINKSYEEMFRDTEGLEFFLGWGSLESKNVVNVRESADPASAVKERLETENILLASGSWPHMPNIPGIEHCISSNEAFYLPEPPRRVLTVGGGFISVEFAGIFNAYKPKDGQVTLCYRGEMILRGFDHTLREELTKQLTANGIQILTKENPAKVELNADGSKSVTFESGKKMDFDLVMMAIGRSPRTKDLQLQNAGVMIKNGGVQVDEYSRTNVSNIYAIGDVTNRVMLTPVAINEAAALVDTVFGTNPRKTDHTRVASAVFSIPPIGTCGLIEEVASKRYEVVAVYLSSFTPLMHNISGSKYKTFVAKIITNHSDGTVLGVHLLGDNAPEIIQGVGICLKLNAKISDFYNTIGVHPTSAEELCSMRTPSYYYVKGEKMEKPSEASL

[5] = system: MRC5; assay: Cytotoxicity against human MRC5 cells by resazurin fluorescence-based viability assay; format: cell-based; outline: as §1
[6] = target: T1, Trypanothione reductase; assay: Mixed type inhibition of recombinant trypanothione reductase from Trypanosoma brucei brucei S427 by Lineweaver burk method
[7] = target: T1, Trypanothione reductase; assay: Competitive inhibition of recombinant trypanothione reductase from Trypanosoma brucei brucei S427 by Lineweaver burk method

Compound | EC50 [1] | IC50 [2] | IC50 [3] | IC50 [4] | EC50 [5] | Ki [6] | Ki [7]
COC(=O)CN1C(C)=Nc2ccc(Br)cc2C1c1ccccc1 (racemic) | 40000 nM | 6800 nM | > 100000 nM | 19000 nM |  |  | 
CC1=Nc2ccc(Cl)cc2C(c2ccccc2)N1CCNC(=O)c1ccco1 (racemic) | 19000 nM | 860 nM |  |  | 22000 nM | 2270 nM | 440 nM
CC1=Nc2ccc(Cl)cc2C(c2ccccc2)N1CCN1CCN(C)CC1 (racemic) |  | 930 nM |  |  | 4600 nM |  | 320 nM
COC(=O)CN1C(C)=Nc2ccc(C)cc2C1c1ccccc1 (racemic) |  | 67000 nM |  | 38000 nM |  |  | 
CC1=Nc2ccc(Cl)cc2C(c2ccccc2)N1CCN1CCN(C(=O)CN(C)C)CC1 (racemic) | 5600 nM | 370 nM |  |  | 6000 nM | 1780 nM | 270 nM
CC1=Nc2ccc(Cl)cc2C(c2ccc(C)cc2)N1CCCN(C)C (racemic) | 730 nM | 230 nM |  |  | 1900 nM | 1460 nM | 190 nM
CC1=Nc2ccc(Cl)cc2C(c2ccccc2)N1Cc1cccc(N(C)C)c1 (racemic) | 6400 nM | 810 nM |  |  | 27000 nM |  | 
CC1=Nc2ccccc2C(c2ccccc2)N1CCN1CCCCC1 (racemic) | 12000 nM | 780 nM |  |  | 23000 nM |  | 
CC1=Nc2ccc(Br)cc2C(c2ccccc2)N1CCN1CCCCC1 (racemic) | 440 nM | 790 nM |  |  | 8400 nM |  | 
CC1=Nc2ccc(I)cc2C(c2ccccc2)N1CCN1CCCCC1 (racemic) | 550 nM | 350 nM |  |  | 6800 nM |  | 
CC1=Nc2ccc(Cl)cc2C(c2cccc(F)c2)N1CCN1CCCCC1 (centres undefined) | 2000 nM | 900 nM |  |  | 10000 nM |  | 
